The values below come from PMC4004768 (The Journal of antibiotics, 2013).

The IC50 is the midpoint of a concentration-inhibition curve. A low value points to greater potency. As usually defined, the MIC is the least concentration at which growth counts as inhibited.

One data set relates to B. subtilis ATCC6633. Put plainly: antimicrobial activity assay in liquid medium. The data set is classed as cell-based, Bacillus subtilis.
Data set [1] has as its system B. subtilis ATCC 6633. Put plainly: propidium iodide uptake. It counts as cell-based, Bacillus subtilis. The following applies: B. subtilis ATCC 6633, lower efficiency than nisin.
Data set [2] relates to B. subtilis ATCC 6633. In words: membrane potential by flow cytometry with DiOC2. The following applies: 0, 0.2, 2, 20 μM, triplicate flow cytometry. It counts as cell-based, Bacillus subtilis. The essentials:
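Flow cytometry on bacteria exposed to the test compound at 0, 0.2, 2 and 20 μM, with DiOC2 as the membrane-potential dye. The read-out is mean fluorescence intensity averaged over triplicate measurements. An alternative read-out is the ratio of fluorescence at 610 and 530 nm.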
For orientation: Flow cytometry measures light scatter and fluorescence of single cells or particles in a stream.

For data set [3] the following is noted: cited from earlier work.
Setting [4] is: specific activity against B. subtilis ATCC6633, liquid medium.

Consider Geobacillin I, for which the “MIC relative to nisin” value against B. subtilis ATCC6633 (B. subtilis ATCC 6633, higher MIC compared to nisin) was “four-fold higher”. Besides, in the data set on B. subtilis ATCC6633 (setting [4]), the IC50 is 0.56 ± 0.01 µM and the MIC is 1.0 µM. Moreover, the “efficiency in PI uptake relative to nisin” value with B. subtilis ATCC 6633 [1] is listed as “two-fold lower”. Further, the “change in mean fluorescence intensity (MFI), DiOC2” value in the data set with B. subtilis ATCC 6633 [2] is reported as “significant decrease”. Besides, in data set [3], the “stability at physiological pH compared to nisin” value was “higher stability”.
